Measured values reported in ChEMBL document CHEMBL4765413, “Discovery of novel anti-angiogenesis agents. Part 11: Development of PROTACs based on active molecules with potency of promoting vascular normalization” (Eur J Med Chem, 2020).

Columns and labels:
[1] = molecular target: Vascular endothelial growth factor receptor 2 (Homo sapiens, UniProt P35968); experiment: Inhibition of recombinant human N-terminal GST-tagged VEGFR2 (789 to end residues) expressed in baculovirus infected Sf9 insect cells using Poly (4:1 Glu, Tyr) as substrate incubated for 1 hr by ADP-Glo luminescent assay
[2] = test system: EA.hy 926; experiment: Antiangiogenic activity in human EA.hy 926 cells measured after 24 hrs by MTT assay; settings: EA.hy 926, 24 h
[3] = test system: HEK293; experiment: Cytotoxicity against HEK293 cells measured after 24 hrs by MTT assay; assay type: cell-based; settings: human, hek293, 24 h
[4] = molecular target: T1, von Hippel-Lindau disease tumor suppressor/Vascular endothelial growth factor receptor 2 (Homo sapiens) (UniProt P35968+P40337); experiment: Protac activity at VHL/VEGFR2 in human EA.hy 926 cells assessed as induction of VEGFR2 degradation at 40 uM measured after 24 to 48 hrs by Western blot analysis relative to control; assay type: cell-based; settings: time 24-48 hrs
Procedure, shortened: (§1)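 EA.hy926 cells were exposed to DMSO vehicle or test compound, then lysed in SDS sample buffer and normalized by BCA protein assay. Equal protein amounts were run on SDS-PAGE and transferred to PVDF. Membranes were blocked in 5% milk/TBS-Tween and probed with anti-VEGFR-2 (1:500), with GAPDH (1:10000) as loading control. Detection used HRP secondary and ECL, with densitometric quantification.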

[5] = molecular target: T1, von Hippel-Lindau disease tumor suppressor/Vascular endothelial growth factor receptor 2 (Homo sapiens); experiment: Protac activity at VHL/VEGFR2 in human EA.hy 926 cells assessed as induction of VEGFR2 degradation measured after 24 to 72 hrs by Western blot analysis; assay type: cell-based; settings: time 24-72 hrs; procedure, shortened: as §1
[6] = test system: EA.hy 926; experiment: Cell cycle arrest in human EA.hy 926 cells assessed as accumulation at G1 phase at 0.1 uM measured after 72 hrs by propidium iodide staining based flow cytometry (reference value: 59.78%); assay type: functional
[7] = test system: EA.hy 926; experiment: Cell cycle arrest in human EA.hy 926 cells assessed as accumulation at G2 phase at 0.1 uM measured after 72 hrs by propidium iodide staining based flow cytometry (reference value: 25.83%); assay type: functional
[8] = test system: EA.hy 926; experiment: Cell cycle arrest in human EA.hy 926 cells assessed as accumulation at S phase at 0.1 uM measured after 72 hrs by propidium iodide staining based flow cytometry (reference value: 14.39%); assay type: functional
[9] = test system: EA.hy 926; experiment: Cell cycle arrest in human EA.hy 926 cells assessed as accumulation at G1 phase at 1 uM measured after 72 hrs by propidium iodide staining based flow cytometry (reference value: 59.78%); assay type: functional
[10] = test system: EA.hy 926; experiment: Cell cycle arrest in human EA.hy 926 cells assessed as accumulation at G2 phase at 1 uM measured after 72 hrs by propidium iodide staining based flow cytometry (reference value: 25.83%); assay type: functional
[11] = test system: EA.hy 926; experiment: Cell cycle arrest in human EA.hy 926 cells assessed as accumulation at S phase at 1 uM measured after 72 hrs by propidium iodide staining based flow cytometry (reference value: 14.39%); assay type: functional
[12] = test system: EA.hy 926; experiment: Cell cycle arrest in human EA.hy 926 cells assessed as accumulation at G1 phase at 10 uM measured after 72 hrs by propidium iodide staining based flow cytometry (reference value: 59.78%); assay type: functional
[13] = test system: EA.hy 926; experiment: Cell cycle arrest in human EA.hy 926 cells assessed as accumulation at G2 phase at 10 uM measured after 72 hrs by propidium iodide staining based flow cytometry (reference value: 25.83%); assay type: functional
[14] = test system: EA.hy 926; experiment: Cell cycle arrest in human EA.hy 926 cells assessed as accumulation at S phase at 10 uM measured after 72 hrs by propidium iodide staining based flow cytometry (reference value: 14.39%); assay type: functional
[15] = test system: EA.hy 926; experiment: Cell cycle arrest in human EA.hy 926 cells assessed as accumulation at G1 phase at 20 uM measured after 72 hrs by propidium iodide staining based flow cytometry (reference value: 59.78%); assay type: functional
[16] = test system: EA.hy 926; experiment: Cell cycle arrest in human EA.hy 926 cells assessed as accumulation at G2 phase at 20 uM measured after 72 hrs by propidium iodide staining based flow cytometry (reference value: 25.83%); assay type: functional
[17] = test system: EA.hy 926; experiment: Cell cycle arrest in human EA.hy 926 cells assessed as accumulation at S phase at 20 uM measured after 72 hrs by propidium iodide staining based flow cytometry (reference value: 14.39%); assay type: functional
[18] = test system: EA.hy 926; experiment: Cell cycle arrest in human EA.hy 926 cells assessed as accumulation at G1 phase at 40 uM measured after 72 hrs by propidium iodide staining based flow cytometry (reference value: 59.78%); assay type: functional
[19] = test system: EA.hy 926; experiment: Cell cycle arrest in human EA.hy 926 cells assessed as accumulation at G2 phase at 40 uM measured after 72 hrs by propidium iodide staining based flow cytometry (reference value: 25.83%); assay type: functional
[20] = test system: EA.hy 926; experiment: Cell cycle arrest in human EA.hy 926 cells assessed as accumulation at S phase at 40 uM measured after 72 hrs by propidium iodide staining based flow cytometry (reference value: 14.39%); assay type: functional
[21] = test system: EA.hy 926; experiment: Induction of apoptosis in human EA.hy 926 cells measured after 72 hrs by Annexin V-FITC/propidium iodide staining based flow cytometry; assay type: functional, cell-based
[22] = test system: EA.hy 926; experiment: Induction of apoptosis in human EA.hy 926 cells assessed as viable cells at 0.1 uM measured after 72 hrs by Annexin V-FITC/propidium iodide staining based flow cytometry (reference value: 88.6%); assay type: functional; settings: read-out: Activity
[23] = test system: EA.hy 926; experiment: Induction of apoptosis in human EA.hy 926 cells assessed as early apoptotic cells at 0.1 uM measured after 72 hrs by Annexin V-FITC/propidium iodide staining based flow cytometry (reference value: 3.4%); assay type: functional
[24] = test system: EA.hy 926; experiment: Induction of apoptosis in human EA.hy 926 cells assessed as necrotic cells at 0.1 uM measured after 72 hrs by Annexin V-FITC/propidium iodide staining based flow cytometry (reference value: 2.65%); assay type: functional
[25] = test system: EA.hy 926; experiment: Induction of apoptosis in human EA.hy 926 cells assessed as viable cells at 1 uM measured after 72 hrs by Annexin V-FITC/propidium iodide staining based flow cytometry (reference value: 88.6%); assay type: functional; settings: read-out: Activity
[26] = test system: EA.hy 926; experiment: Induction of apoptosis in human EA.hy 926 cells assessed as early apoptotic cells at 1 uM measured after 72 hrs by Annexin V-FITC/propidium iodide staining based flow cytometry (reference value: 3.4%); assay type: functional
[27] = test system: EA.hy 926; experiment: Induction of apoptosis in human EA.hy 926 cells assessed as necrotic cells at 1 uM measured after 72 hrs by Annexin V-FITC/propidium iodide staining based flow cytometry (reference value: 2.65%); assay type: functional
[28] = test system: EA.hy 926; experiment: Induction of apoptosis in human EA.hy 926 cells assessed as viable cells at 10 uM measured after 72 hrs by Annexin V-FITC/propidium iodide staining based flow cytometry (reference value: 88.6%); assay type: functional; settings: read-out: Activity
[29] = test system: EA.hy 926; experiment: Induction of apoptosis in human EA.hy 926 cells assessed as early apoptotic cells at 10 uM measured after 72 hrs by Annexin V-FITC/propidium iodide staining based flow cytometry (reference value: 3.4%); assay type: functional
[30] = test system: EA.hy 926; experiment: Induction of apoptosis in human EA.hy 926 cells assessed as necrotic cells at 10 uM measured after 72 hrs by Annexin V-FITC/propidium iodide staining based flow cytometry (reference value: 2.65%); assay type: functional
[31] = test system: EA.hy 926; experiment: Induction of apoptosis in human EA.hy 926 cells assessed as viable cells at 20 uM measured after 72 hrs by Annexin V-FITC/propidium iodide staining based flow cytometry (reference value: 88.6%); assay type: functional; settings: read-out: Activity
[32] = test system: EA.hy 926; experiment: Induction of apoptosis in human EA.hy 926 cells assessed as early apoptotic cells at 20 uM measured after 72 hrs by Annexin V-FITC/propidium iodide staining based flow cytometry (reference value: 3.4%); assay type: functional
[33] = test system: EA.hy 926; experiment: Induction of apoptosis in human EA.hy 926 cells assessed as necrotic cells at 20 uM measured after 72 hrs by Annexin V-FITC/propidium iodide staining based flow cytometry (reference value: 2.65%); assay type: functional
[34] = test system: EA.hy 926; experiment: Induction of apoptosis in human EA.hy 926 cells assessed as viable cells at 40 uM measured after 72 hrs by Annexin V-FITC/propidium iodide staining based flow cytometry (reference value: 88.6%); assay type: functional; settings: read-out: Activity
[35] = test system: EA.hy 926; experiment: Induction of apoptosis in human EA.hy 926 cells assessed as early apoptotic cells at 40 uM measured after 72 hrs by Annexin V-FITC/propidium iodide staining based flow cytometry (reference value: 3.4%); assay type: functional
[36] = test system: EA.hy 926; experiment: Induction of apoptosis in human EA.hy 926 cells assessed as necrotic cells at 40 uM measured after 72 hrs by Annexin V-FITC/propidium iodide staining based flow cytometry (reference value: 2.65%); assay type: functional
[37] = test system: EA.hy 926; experiment: Induction of apoptosis in human EA.hy 926 cells assessed as late apoptotic cells at 1 uM measured after 72 hrs by Annexin V-FITC/propidium iodide staining based flow cytometry (reference value: 5.34%)
[38] = test system: EA.hy 926; experiment: Induction of apoptosis in human EA.hy 926 cells assessed as late apoptotic cells at 10 uM measured after 72 hrs by Annexin V-FITC/propidium iodide staining based flow cytometry (reference value: 5.34%)
[39] = test system: EA.hy 926; experiment: Induction of apoptosis in human EA.hy 926 cells assessed as late apoptotic cells at 20 uM measured after 72 hrs by Annexin V-FITC/propidium iodide staining based flow cytometry (reference value: 5.34%)
[40] = test system: EA.hy 926; experiment: Induction of apoptosis in human EA.hy 926 cells assessed as late apoptotic cells at 40 uM measured after 72 hrs by Annexin V-FITC/propidium iodide staining based flow cytometry (reference value: 5.34%)
[41] = test system: EA.hy 926; experiment: Induction of apoptosis in human EA.hy 926 cells assessed as late apoptotic cells at 0.1 uM measured after 72 hrs by Annexin V-FITC/propidium iodide staining based flow cytometry (reference value: 5.34%)

Chain of Vascular endothelial growth factor receptor 2 (P35968 whole entry): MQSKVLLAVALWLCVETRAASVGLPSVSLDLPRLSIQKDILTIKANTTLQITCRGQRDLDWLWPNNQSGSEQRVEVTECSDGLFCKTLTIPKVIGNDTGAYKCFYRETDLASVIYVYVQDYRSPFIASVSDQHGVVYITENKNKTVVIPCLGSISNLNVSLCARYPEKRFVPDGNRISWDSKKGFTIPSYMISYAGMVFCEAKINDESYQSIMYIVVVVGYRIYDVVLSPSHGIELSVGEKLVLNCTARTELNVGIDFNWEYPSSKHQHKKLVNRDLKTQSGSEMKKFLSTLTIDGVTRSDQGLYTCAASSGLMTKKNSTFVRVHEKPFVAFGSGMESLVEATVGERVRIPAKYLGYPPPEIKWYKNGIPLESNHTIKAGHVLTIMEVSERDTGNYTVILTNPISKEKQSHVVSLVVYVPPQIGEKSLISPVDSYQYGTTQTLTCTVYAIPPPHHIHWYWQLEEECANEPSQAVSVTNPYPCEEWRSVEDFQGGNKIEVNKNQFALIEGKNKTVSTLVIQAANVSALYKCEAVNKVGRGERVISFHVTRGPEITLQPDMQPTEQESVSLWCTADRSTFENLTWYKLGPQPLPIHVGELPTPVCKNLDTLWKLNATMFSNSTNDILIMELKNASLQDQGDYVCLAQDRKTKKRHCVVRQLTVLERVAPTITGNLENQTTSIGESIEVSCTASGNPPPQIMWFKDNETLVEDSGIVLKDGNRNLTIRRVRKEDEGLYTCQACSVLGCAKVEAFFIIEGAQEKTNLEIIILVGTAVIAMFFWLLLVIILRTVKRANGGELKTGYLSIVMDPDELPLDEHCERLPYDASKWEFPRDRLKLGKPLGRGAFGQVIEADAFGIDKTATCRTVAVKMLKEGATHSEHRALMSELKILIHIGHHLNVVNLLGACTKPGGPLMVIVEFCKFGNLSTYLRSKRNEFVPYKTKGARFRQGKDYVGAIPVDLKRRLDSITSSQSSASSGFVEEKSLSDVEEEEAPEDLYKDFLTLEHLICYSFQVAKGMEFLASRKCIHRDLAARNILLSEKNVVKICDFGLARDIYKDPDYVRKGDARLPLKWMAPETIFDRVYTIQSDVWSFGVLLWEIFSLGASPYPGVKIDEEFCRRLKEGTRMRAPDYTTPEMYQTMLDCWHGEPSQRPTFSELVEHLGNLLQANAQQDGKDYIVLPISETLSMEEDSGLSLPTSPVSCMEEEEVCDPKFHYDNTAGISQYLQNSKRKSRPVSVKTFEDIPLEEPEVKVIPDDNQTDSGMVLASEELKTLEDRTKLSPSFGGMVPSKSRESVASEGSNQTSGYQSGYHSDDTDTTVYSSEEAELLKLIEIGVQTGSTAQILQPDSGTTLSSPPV
T1 sequence (P35968 20-1356 limits assumed): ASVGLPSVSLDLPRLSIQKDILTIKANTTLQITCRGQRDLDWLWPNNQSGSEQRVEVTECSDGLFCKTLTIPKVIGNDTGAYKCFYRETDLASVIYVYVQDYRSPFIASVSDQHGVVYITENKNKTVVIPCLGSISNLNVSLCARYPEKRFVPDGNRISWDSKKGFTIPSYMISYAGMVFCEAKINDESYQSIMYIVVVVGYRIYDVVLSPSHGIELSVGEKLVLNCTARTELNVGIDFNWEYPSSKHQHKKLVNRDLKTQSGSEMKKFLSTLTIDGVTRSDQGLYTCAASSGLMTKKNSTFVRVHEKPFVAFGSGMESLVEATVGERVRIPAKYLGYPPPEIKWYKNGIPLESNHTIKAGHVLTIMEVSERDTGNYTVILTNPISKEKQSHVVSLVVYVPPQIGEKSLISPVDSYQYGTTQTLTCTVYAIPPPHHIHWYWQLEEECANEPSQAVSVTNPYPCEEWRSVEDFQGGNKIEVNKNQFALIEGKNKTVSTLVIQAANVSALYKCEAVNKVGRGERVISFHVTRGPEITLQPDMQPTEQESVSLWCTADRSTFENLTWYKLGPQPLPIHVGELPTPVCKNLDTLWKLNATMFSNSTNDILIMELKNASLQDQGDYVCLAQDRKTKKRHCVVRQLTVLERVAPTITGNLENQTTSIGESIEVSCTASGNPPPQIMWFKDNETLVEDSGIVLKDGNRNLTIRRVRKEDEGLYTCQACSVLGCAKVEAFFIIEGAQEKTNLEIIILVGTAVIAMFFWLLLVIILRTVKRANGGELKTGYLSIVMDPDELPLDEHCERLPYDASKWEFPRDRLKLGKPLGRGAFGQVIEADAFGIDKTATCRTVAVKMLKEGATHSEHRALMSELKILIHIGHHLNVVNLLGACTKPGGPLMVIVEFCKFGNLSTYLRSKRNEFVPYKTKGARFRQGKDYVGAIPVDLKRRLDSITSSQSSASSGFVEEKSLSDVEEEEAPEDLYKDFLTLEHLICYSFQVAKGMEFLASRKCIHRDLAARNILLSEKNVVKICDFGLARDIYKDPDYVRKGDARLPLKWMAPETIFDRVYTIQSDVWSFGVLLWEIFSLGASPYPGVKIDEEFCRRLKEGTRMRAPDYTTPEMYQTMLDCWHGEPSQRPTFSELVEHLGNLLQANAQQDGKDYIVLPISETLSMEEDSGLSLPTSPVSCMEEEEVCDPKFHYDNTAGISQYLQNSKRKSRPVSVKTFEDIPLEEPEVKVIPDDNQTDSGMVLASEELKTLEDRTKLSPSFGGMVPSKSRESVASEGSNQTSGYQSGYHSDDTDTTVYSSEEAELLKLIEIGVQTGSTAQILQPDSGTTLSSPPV
T1 sequence (P40337 whole entry partner): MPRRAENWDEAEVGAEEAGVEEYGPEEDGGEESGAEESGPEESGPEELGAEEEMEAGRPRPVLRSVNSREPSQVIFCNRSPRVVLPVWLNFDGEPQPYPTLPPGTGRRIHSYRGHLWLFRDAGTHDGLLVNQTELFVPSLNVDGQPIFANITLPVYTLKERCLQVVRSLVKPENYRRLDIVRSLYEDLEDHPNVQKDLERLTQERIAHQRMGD

`Cc1ccc(F)c(NC(=O)Nc2ccc(-c3cccc4c3c(N)nn4C(=O)CCCCCCCCCCC(=O)N[C@H](C(=O)N3C[C@H](O)C[C@H]3C(=O)NCc3ccc(-c4scnc4C)cc3)C(C)(C)C)cc2)c1` was tested, and the IC50 [1] was 209 nM, the IC50 [2] was 38600 nM and the Activity [3] was “Non-Toxic”. For the same compound, the Activity [4] was 60%, the Activity [5] was “Dose-dependent effect” and the Activity [6] was 58.89%. It also gave an Activity [7] of 23.48%, an Activity [8] of 17.63% and an Activity [9] of 59.22%. The Activity [10] was 25.79%, the Activity [11] was 14.99% and the Activity [12] was 60.14%. For the same compound, the Activity [13] was 24.49%, the Activity [14] was 15.36% and the Activity [15] was 40.7%. It also gave an Activity [16] of 24.92%, an Activity [17] of 34.38% and an Activity [18] of 25.98%. For the same compound, the Activity [19] was 30.4%, the Activity [20] was 43.62% and the Activity [21] was “Dose-dependent effect”. For the same compound, the viability at 0.1 µM [22] was 86.7%, the Activity [23] was 4.21% and the Activity [24] was 2.16%. The viability at 1 µM [25] was 81.6%, the Activity [26] was 5.96% and the Activity [27] was 4.12%. The viability at 10 µM [28] was 70.2%, the Activity [29] was 12.1% and the Activity [30] was 2.15%. It also gave a viability at 20 µM [31] of 31.5%, an Activity [32] of 18.2% and an Activity [33] of 1.72%. For the same compound, the viability at 40 µM [34] was 8.82%, the Activity [35] was 26.4% and the Activity [36] was 0.59%. For the same compound, the “late apoptotic cells %” value [37] was 8.32%, the “late apoptotic cells %” value [38] was 15.6% and the “late apoptotic cells %” value [39] was 48.7%. For the same compound, the “late apoptotic cells %” value [40] was 64.2% and the “late apoptotic cells %” value [41] was 6.94%.

`Cc1ncsc1-c1ccc(CNC(=O)[C@@H]2C[C@@H](O)CN2C(=O)[C@@H](NC(=O)CCCCCCCCCCCCCCC(=O)n2nc(N)c3c(-c4cccc(NC(=O)Nc5cccc(C(C)C)c5)c4)cccc32)C(C)(C)C)cc1` was tested, and the IC50 [1] was > 1000 nM, the IC50 [2] was > 100000 nM and the Activity [3] was “Non-Toxic”.

For `Cc1ccc(F)c(NC(=O)Nc2ccc(-c3cccc4c3c(N)nn4C(=O)CCCCCCCCCCCCCCC(=O)N[C@H](C(=O)N3C[C@H](O)C[C@H]3C(=O)NCc3ccc(-c4scnc4C)cc3)C(C)(C)C)cc2)c1`, the IC50 [1] was 80.4 nM and the Activity [3] was “Non-Toxic”.

In the case of `Cc1ccc(F)c(NC(=O)Nc2ccc(-c3cccc4c3c(N)nn4C(=O)CCCCCC(=O)N[C@H](C(=O)N3C[C@H](O)C[C@H]3C(=O)NCc3ccc(-c4scnc4C)cc3)C(C)(C)C)cc2)c1`, the IC50 [1] is reported as > 1000 nM, the IC50 [2] is reported as 133000 nM and the Activity [3] is reported as “Non-Toxic”.
